pIC50: −log10 of the molar value. Where “and” joins values, the source holds several entries; their conditions need not be identical. Equal values may be shown once. Square brackets hold non-standard residues; d marks the D form. Peptide text beside a SMILES is read from it. * marks the point of attachment. ξ: configuration not given here. Tyr(Nα,Nα-Bn2) = O=C([C@H](Cc1ccc(O)cc1)N(Cc1ccccc1)Cc1ccccc1)*; Phe(4-N(CH2CH2Cl)2) = N[C@@H](Cc1ccc(N(CCCl)CCCl)cc1)C(=O)O; ξPhe(4-N(CH2CH2Cl)2) = NC(Cc1ccc(N(CCCl)CCCl)cc1)C(=O)O; X1 = O=C(C(Cc1ccc(O)cc1)N(Cc1ccccc1)Cc1ccccc1)*; ξL = CC(C)CC(N)C(=O)O; Aib = CC(C)(N)C(=O)O

What is called inhibition is the relative decrease from the control value, in per cent. Low values mean a weak effect, high ones a strong effect. The term pIC50 denotes the IC50 on a negative log10 scale, so that one unit is a factor of ten. A higher pIC50 goes with a small IC50. As a reminder, the Inhibition is the relative decrease from the control value, in per cent. Lower therefore signals a weak effect.

The species named for experiment [1] is Mus musculus. Briefly: Ratio of IC50 of DADLE (agonist) expossed to the compound for 10 min and then washed 30 times to Ratio of IC50 of morphine (agonist) prior to exposure to compound. It counts as functional. An outline of the steps:
(§1)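 Irreversible antagonism was measured in isolated tissue. The tissue was exposed to the compound for 10 min (30 min in some cases), then washed 30 times with fresh buffer to remove non-covalently bound ligand. Agonist IC50 was then redetermined. The ratio is this post-wash IC50 over the agonist IC50 in the same tissue before exposure. Mean ± SEM, n = 3 unless otherwise noted.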

For experiment [2], the species on record is Mus musculus. Kind of experiment: Ratio of IC50 of morphine (agonist) expossed to the compound for 10 min and then washed 30 times to Ratio of IC50 of morphine (agonist) prior to exposure to compound. It counts as functional. Put shortly: as §1
For experiment [3], the target named is Kappa-type opioid receptor (Cavia porcellus) (UniProt P41144). Briefly: Ratio of IC50 of ethylketazocine (agonist) after 10 min of incubation along with compound (antagonist) and IC50 of agonist in absence of compound for Opioid receptor kappa 1 at 1 uM in GPI assay (Exp 1). It counts as functional. An outline of the steps:
(§2)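 Reversible antagonism was measured in electrically stimulated isolated tissue (MVD or GPI) with the antagonist present. Agonists were morphine (μ), ethylketazocine (κ) and DADLE (δ). The value is the agonist IC50 with antagonist divided by the IC50 without it, i.e. the fold rightward shift of the agonist dose-response curve. Mean ± SEM, n = 3 unless otherwise noted.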

For experiment [4] the target is unchanged. Briefly: Ratio of IC50 of ethylketazocine (agonist) after 10 min of incubation along with compound (antagonist) and IC50 of agonist in absence of compound for Opioid receptor kappa 1 at 1 uM in GPI assay (Exp 2). It counts as functional. Put shortly:
as §2

The target of experiment [5] is T1, Opioid receptor (Mus musculus) (UniProt P42866+P32300+P33534). Kind of experiment: Reversible opioid agonist activity in the electrically stimulated mouse vas deferens(MVD) at 10 uM of concentration. Type of experiment: functional.
T1 sequence (P32300 whole entry, looked up): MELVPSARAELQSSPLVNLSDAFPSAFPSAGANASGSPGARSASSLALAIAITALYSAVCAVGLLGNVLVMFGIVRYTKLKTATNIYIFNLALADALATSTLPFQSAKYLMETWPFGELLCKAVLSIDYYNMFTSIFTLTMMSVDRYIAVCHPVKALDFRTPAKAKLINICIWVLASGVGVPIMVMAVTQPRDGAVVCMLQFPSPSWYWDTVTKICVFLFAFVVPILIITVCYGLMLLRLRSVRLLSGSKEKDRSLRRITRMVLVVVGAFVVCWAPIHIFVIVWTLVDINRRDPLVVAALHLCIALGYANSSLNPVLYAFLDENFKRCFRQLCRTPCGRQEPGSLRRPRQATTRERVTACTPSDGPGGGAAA
T1 sequence (P33534 whole entry, looked up): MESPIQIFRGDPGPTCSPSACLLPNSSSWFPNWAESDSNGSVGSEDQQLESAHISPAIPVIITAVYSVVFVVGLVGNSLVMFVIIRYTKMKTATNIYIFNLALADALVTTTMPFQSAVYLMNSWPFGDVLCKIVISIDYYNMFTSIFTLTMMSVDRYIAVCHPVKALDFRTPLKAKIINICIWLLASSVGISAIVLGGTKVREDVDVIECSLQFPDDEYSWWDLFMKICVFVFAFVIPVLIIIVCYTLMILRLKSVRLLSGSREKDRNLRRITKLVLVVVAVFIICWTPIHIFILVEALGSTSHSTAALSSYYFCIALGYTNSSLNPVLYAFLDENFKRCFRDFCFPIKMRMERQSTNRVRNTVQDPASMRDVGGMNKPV
T1 sequence (P42866 whole entry, looked up): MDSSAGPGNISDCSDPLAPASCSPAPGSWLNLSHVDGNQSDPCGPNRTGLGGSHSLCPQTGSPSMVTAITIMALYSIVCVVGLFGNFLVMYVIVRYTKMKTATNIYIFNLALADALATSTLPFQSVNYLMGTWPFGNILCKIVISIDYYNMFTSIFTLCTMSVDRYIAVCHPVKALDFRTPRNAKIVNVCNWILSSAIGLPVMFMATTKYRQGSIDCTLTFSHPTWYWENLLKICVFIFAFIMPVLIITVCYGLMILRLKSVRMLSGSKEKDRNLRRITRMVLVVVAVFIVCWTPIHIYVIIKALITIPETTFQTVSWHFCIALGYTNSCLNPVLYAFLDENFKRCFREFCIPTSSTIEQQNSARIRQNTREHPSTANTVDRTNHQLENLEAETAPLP
The target in experiment [6] is Delta-type opioid receptor (Mus musculus) (UniProt P32300). Kind of experiment: Ratio of IC50 of DADLE (agonist) after 10 min of incubation along with compound (antagonist) and IC50 of agonist in the absence of compound for Opioid receptor delta 1 at 1 uM in MVD assay. It counts as functional. Put shortly:
as §2

The target is the same in experiment [7]. Kind of experiment: Ratio of IC50 of DADLE (agonist) after 10 min of incubation along with compound (antagonist) and IC50 of agonist in the absence of compound for Opioid receptor delta 1 at 10 uM in MVD assay. It counts as functional. Put shortly: as §2
The target in experiment [8] is Mu-type opioid receptor (Mus musculus) (UniProt P42866). Kind of experiment: Ratio of IC50 of […] (agonist) after 10 min of incubation along with compound (antagonist) and IC50 of agonist in absence of compound for Opioid receptor mu 1 at 1 uM in MVD assay. Type of experiment: functional. Put shortly: as §2
Sequence of Mu-type opioid receptor (Mus musculus) (P42866 whole entry): as the sequence (P42866 whole entry, looked up) above
Experiment [9] addresses T1, Opioid receptor (Mus musculus). Kind of experiment: (§3) Reversible opioid agonist activity in the electrically stimulated mouse vas deferens(MVD) at 1 uM concentration. Type of experiment: functional.
Experiment [10] addresses T2, Opioid receptors; mu/kappa/delta (Homo sapiens) (UniProt P41145+P41143+P35372). Kind of experiment: (§4) Reversible opioid agonist activity in the electrically stimulated guinea pig ileum(GPI) at 1 uM concentration (Exp 2). Type of experiment: functional, tissue-based. Conditions: Cavia porcellus, target entry is the homologue from another species.
In experiment [11] the target is T2, Opioid receptors; mu/kappa/delta (Homo sapiens). The conditions noted are these: Cavia porcellus; Ileum; 1 uM.
Experiment [12] addresses Mu-type opioid receptor (Cavia porcellus) (UniProt P97266). Conditions: 1 uM.
For experiment [13] the target is unchanged. Conditions: 1 uM. This is another data set of the same source.
Experiment [14] has as its target Mu-type opioid receptor (Mus musculus) (UniProt P42866). The conditions noted are these: 10 uM.
For experiment [15], the target named is Kappa-type opioid receptor (Cavia porcellus) (UniProt P41144). Kind of experiment: Ratio of IC50 of ethylketazocine (agonist) after 10 min of incubation along with compound (antagonist) and IC50 of agonist in absence of compound for kappa opioid receptor at 1 uM in GPI assay (Exp 1). Type of experiment: functional. Put shortly:
as §2

The species named for experiment [16] is Cavia porcellus. Briefly: Reversible opioid agonist activity in the electrically stimulated guinea pig ileum(GPI) at 1 uM concentration (Exp 1). It counts as functional.
Experiment [17] is filed under the species Cavia porcellus. The description is as §4.
Experiment [18] addresses Delta-type opioid receptor (Mus musculus) (UniProt P32300). Briefly: Ratio of IC50 of DADLE (agonist) after 10 min of incubation along with compound (antagonist) and IC50 of agonist in the absence of compound for delta opioid receptor at 1 uM in MVD assay. It counts as functional. Put shortly:
as §2

For experiment [19], the species on record is Mus musculus. The experiment is described as §3. It counts as functional.
The target in experiment [20] is Mu-type opioid receptor (Homo sapiens) (UniProt P35372). Briefly: Ratio of IC50 of […] (agonist) after 10 min of incubation along with compound (antagonist) and IC50 of agonist in absence of compound for mu opioid receptor at 1 uM in MVD assay. Type of experiment: functional. The conditions noted are these: Mus musculus. Put shortly:
as §2

The target in experiment [21] is Kappa-type opioid receptor (Cavia porcellus) (UniProt P41144). The conditions noted are these: 1 uM.
Sequence of Kappa-type opioid receptor (Cavia porcellus) (P41144 whole entry): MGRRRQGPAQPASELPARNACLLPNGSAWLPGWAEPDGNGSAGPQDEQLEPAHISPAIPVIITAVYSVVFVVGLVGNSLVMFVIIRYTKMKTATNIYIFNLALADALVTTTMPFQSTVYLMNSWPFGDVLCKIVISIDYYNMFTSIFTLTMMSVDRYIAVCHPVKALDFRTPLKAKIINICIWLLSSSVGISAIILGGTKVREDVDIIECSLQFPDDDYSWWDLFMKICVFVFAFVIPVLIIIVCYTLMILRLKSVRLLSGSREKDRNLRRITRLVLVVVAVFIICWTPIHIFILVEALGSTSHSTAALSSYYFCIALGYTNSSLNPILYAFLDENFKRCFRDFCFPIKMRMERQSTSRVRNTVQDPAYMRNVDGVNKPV
Experiment [22] addresses Delta-type opioid receptor (Homo sapiens) (UniProt P41143). Conditions: Cavia porcellus; 1 uM.
For experiment [23] the target is unchanged. Conditions: Cavia porcellus; 1 uM. This is another data set of the same source.
Experiment [24] has as its target Delta-type opioid receptor (Mus musculus) (UniProt P32300). The conditions noted are these: 10 uM.
Experiment [25] has as its target Delta-type opioid receptor (Homo sapiens) (UniProt P41143). Conditions: Cavia porcellus; 1 uM. This is another data set of the same source.
Experiment [26] has as its target Mu-type opioid receptor (Cavia porcellus) (UniProt P97266). Briefly: Ratio of IC50 of […] (agonist) after 10 min of incubation along with compound (antagonist) and IC50 of agonist in absence of compound for mu opioid receptor at 1 uM in GPI assay (Exp 2). It counts as functional. An outline of the steps:
as §2

The species named for experiment [27] is Cavia porcellus. Briefly: Reversible opioid antagonist activity in the electrically stimulated guinea pig ileum(GPI). Antagonist activity was evaluated with morphine at 0.02 uM concentration (Exp 2). It counts as functional.
The species named for experiment [28] is Cavia porcellus. Described as §4. Type of experiment: functional.
The target of experiment [29] is Kappa-type opioid receptor (Cavia porcellus) (UniProt P41144). Briefly: Ratio of IC50 of ethylketazocine (agonist) after 10 min of incubation along with compound (antagonist) and IC50 of agonist in absence of compound for kappa opioid receptor at 1 uM in GPI assay. Type of experiment: functional. Put shortly: as §2
The target in experiment [30] is Mu-type opioid receptor (Cavia porcellus) (UniProt P97266). Kind of experiment: Ratio of IC50 of […] (agonist) after 10 min of incubation along with compound (antagonist) and IC50 of agonist in absence of compound for mu opioid receptor at 1 uM in GPI assay. Type of experiment: functional. Put shortly:
as §2

Sequence of Mu-type opioid receptor (Cavia porcellus) (P97266 whole entry): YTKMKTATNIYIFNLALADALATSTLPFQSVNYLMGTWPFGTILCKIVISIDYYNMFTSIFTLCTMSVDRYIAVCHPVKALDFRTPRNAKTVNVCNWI
Sequence of Delta-type opioid receptor (Mus musculus) (P32300 whole entry): as the sequence (P32300 whole entry, looked up) above
Sequence of Mu-type opioid receptor (Homo sapiens) (P35372 whole entry): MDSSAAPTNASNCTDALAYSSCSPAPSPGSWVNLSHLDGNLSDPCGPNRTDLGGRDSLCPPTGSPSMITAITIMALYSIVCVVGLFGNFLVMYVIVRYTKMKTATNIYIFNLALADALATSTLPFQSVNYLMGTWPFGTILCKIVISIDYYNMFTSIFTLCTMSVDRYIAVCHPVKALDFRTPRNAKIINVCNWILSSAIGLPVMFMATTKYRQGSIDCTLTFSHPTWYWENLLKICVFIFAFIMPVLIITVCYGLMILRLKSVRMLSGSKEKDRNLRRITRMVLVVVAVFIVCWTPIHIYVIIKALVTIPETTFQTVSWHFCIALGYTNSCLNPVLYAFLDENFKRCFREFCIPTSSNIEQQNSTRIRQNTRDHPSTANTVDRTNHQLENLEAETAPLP
Sequence of Delta-type opioid receptor (Homo sapiens) (P41143 whole entry): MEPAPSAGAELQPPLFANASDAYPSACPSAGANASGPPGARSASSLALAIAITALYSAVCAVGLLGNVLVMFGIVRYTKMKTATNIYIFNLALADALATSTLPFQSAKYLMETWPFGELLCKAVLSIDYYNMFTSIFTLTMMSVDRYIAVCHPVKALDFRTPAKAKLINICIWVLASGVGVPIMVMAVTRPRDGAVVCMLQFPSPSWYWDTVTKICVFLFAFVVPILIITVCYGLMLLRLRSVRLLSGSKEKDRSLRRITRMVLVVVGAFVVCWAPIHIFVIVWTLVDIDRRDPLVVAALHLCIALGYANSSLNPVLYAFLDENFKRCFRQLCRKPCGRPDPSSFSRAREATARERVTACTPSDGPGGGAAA
T2 sequence (P35372 whole entry, looked up): as the sequence (P35372 whole entry) above
T2 sequence (P41143 whole entry, looked up): as the sequence (P41143 whole entry) above
T2 sequence (P41145 whole entry, looked up): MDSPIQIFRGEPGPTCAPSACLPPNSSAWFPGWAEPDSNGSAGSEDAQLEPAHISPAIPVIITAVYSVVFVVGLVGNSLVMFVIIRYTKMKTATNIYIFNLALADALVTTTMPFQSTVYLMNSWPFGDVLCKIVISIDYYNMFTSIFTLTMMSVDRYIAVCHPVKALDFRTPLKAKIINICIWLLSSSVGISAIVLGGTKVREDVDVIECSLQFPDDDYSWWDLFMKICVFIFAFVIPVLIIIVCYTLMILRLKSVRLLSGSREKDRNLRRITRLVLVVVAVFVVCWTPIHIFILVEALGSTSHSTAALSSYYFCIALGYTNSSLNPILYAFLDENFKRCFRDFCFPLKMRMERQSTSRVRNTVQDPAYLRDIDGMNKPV

Consider `CC(C)CC(NC(=O)C(Cc1ccc(N(CCCl)CCCl)cc1)NC(=O)CNC(=O)CNC(=O)C(Cc1ccc(O)cc1)N(Cc1ccccc1)Cc1ccccc1)C(=O)O` (stereo unspecified) (X1-GG[ξPhe(4-N(CH2CH2Cl)2)][ξL]-OH), for which the IC50 ratio turned out to be 2.4 in the experiment listed under Mus musculus [1]; 1.2 in the experiment listed under Mus musculus [2]; 0.4 in experiment [3]; 0.4 in experiment [4]; 3 in experiment [6]; 7.7 in [7]. In addition, the IC50 ratio in experiment [8] was 1; in experiment [12], 0.5; in experiment [13] it was 0.7; in [14], 1.7. Besides, the inhibition worked out at 18.3% in experiment [5], 16.2% in experiment [9], 10% in experiment [10] and 4.8% in experiment [11].

For the molecule `CC(C)C[C@H](NC(=O)[C@H](Cc1ccccc1)NC(=O)CNC(=O)CNC(=O)[C@H](Cc1ccc(O)cc1)N(Cc1ccccc1)Cc1ccccc1)C(=O)O` ({Tyr(Nα,Nα-Bn2)}-GGFL-OH), the IC50 ratio came out at 1 in [15]; 6.6 in experiment [18]; 1 in the experiment listed under Mus musculus [2]; 0.6 in [20]; 1 in [21]; 0.8 in [22]. The IC50 ratio was 1.2 in experiment [23], 96.9 in [24] and 2.5 in experiment [25]. Further, the inhibition at 1 µM in the experiment listed under Cavia porcellus [16] was found to be 1.9%; in the experiment filed under Cavia porcellus [17] it was 2.9%; in the experiment filed under Mus musculus [19], 11.4%.

With `CC(C)C[C@H](NC(=O)[C@H](Cc1ccccc1)NC(=O)C(C)(C)NC(=O)C(C)(C)NC(=O)[C@H](Cc1ccc(O)cc1)N(Cc1ccccc1)Cc1ccccc1)C(=O)O` ({Tyr(Nα,Nα-Bn2)}-[Aib][Aib]FL-OH), the IC50 ratio in experiment [15] was 1; in experiment [26], 0.7; in the experiment filed under Cavia porcellus [27], 1.3; in [18] it was 5.6; in experiment [20], 1. In the experiment listed under Cavia porcellus [28], this molecule showed a pIC50 of 6.52. The inhibition at 1 µM in the experiment listed under Cavia porcellus [16] turned out to be 68.7%; in the experiment filed under Mus musculus [19], 25.7%.

For the molecule `CC(C)C[C@H](NC(=O)[C@H](Cc1ccc(N(CCCl)CCCl)cc1)NC(=O)C(C)(C)NC(=O)C(C)(C)NC(=O)[C@H](Cc1ccc(O)cc1)N(Cc1ccccc1)Cc1ccccc1)C(=O)O` ({Tyr(Nα,Nα-Bn2)}-[Aib][Aib][Phe(4-N(CH2CH2Cl)2)]L-OH), the IC50 ratio in experiment [29] is 0.2 and 0.3; in [30], 0.4 and 1; in [18], 1.2; in experiment [20] it was 1. Also, the Inhibition in the experiment listed under Cavia porcellus [16] worked out at 12.5%. Also, the inhibition at 1 µM is 9.4% in the experiment filed under Cavia porcellus [16] (Cavia porcellus, Ileum) and 22.5% in the experiment filed under Mus musculus [19].

The record behind these values is ChEMBL document CHEMBL1123840, “Synthesis and evaluation of melphalan-containing N,N-dialkylenkephalin analogues as irreversible antagonists of the delta opioid receptor” (J Med Chem, 1987).
